From the array DNA melting data of Ke et al. (doi:10.1101/2024.01.08.574731)

Assays:
[1] = melting temperature; fluorescence melt of hairpins on a sequencing array, two-state fit, raised by 9.35 °C to match UV melts; settings: sodium 0.088 M
Method in brief: (§1)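 Melting temperature and folding enthalpy were derived from bootstrapped two-state fits. The fitted temperatures were raised by 9.35 °C to agree with UV melts, and four replicates were combined by inverse variance. The underlying data were Cy3 fluorescence images of library hairpins, with annealed Cy3 and quencher oligos, on a sequenced MiSeq flow cell in 50 mM Na-HEPES pH 8.0, 25 mM NaCl, taken in 2.5 °C steps up to 60 °C, normalised to pre-quench Cy3 and to control constructs.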

[2] = folding enthalpy; higher = less favourable; fluorescence melt of hairpins on a sequencing array, two-state fit; settings: sodium 0.088 M
Method in brief: as §1

Row | Sequence | Tm [1] [°C] | folding enthalpy [2] [kcal/mol]
1 | TGAGCGAAAGCTCA (((((....))))) | 67.6 | -12.8
2 | GAGAGCGAAAGCTAGCTC ((((((....)))..))) | 36.6 | -13.8
3 | GAGTTCGGAAACGGATTC ((.(.((....)).).)) | 27.3 | -17.4
4 | GCAACGCGAAAGCGTAGC ((.((((....)))).)) | 61.9 | -17.6
5 | GATAACGAAAGTTATC ((((((....)))))) | 53.9 | -32.9
6 | GCAGTCGGAAACGACCGC ((.((((....)))).)) | 52 | -27.3
7 | GATAATGGAAACATTGTC ((.((((....)))).)) | 36.2 | -31.2
8 | GAAAGTGGAAACACCTTC (((.(((....))).))) | 28.8 | -9.58
9 | GCCAGCGAAAGCTAAGGC ((((((....)))..))) | 53.7 | -21.2
10 | GTGTGGCGAAAGCCCAC (((.(((....)))))) | 63 | -18.6
11 | GGTGGCGAAAGCCTAACC ((((((....)))..))) | 43.7 | -16.5
12 | GATCAAAGCTTGATC ((((((...)))))) | 40.1 | -28.1
13 | GGCTTAGGAAACTAAGTC (.(((((....))))).) | 44.4 | -32.5
14 | GCGTAAGGAAACTCACGC ((((.((....)).)))) | 43.8 | -26.5
15 | GACGCGGGAAACTGCGTC (((((.(....).))))) | 64 | -35.2
16 | GACCGCGAAAGCGTGGTC ((((((....)))..))) | 50.9 | -18.6
17 | CGCAAACGGAAACGTGCG (((..(((....)))))) | 50.9 | -36.2
18 | GGTTCCCCGAAAGGGACC (((..(((....)))))) | 45 | -17.9
19 | GATCGCTTAGGCGATC ((((((....)))))) | 68.6 | -32.1
20 | GATCAACTGTTGATC ((((((...)))))) | 44.2 | -36.1
21 | GATACACGAAAGTGATC (((.(((....)))))) | 36.8 | -12.4
22 | GATATGGGAAACCACATC (((.(((....))).))) | 28.4 | -15
23 | GCGACAGGAAACCATCGC ((((..(....)..)))) | 35.8 | -17

Row | Sequence | Tm [1] [°C] | folding enthalpy [2] [kcal/mol]
24 | GCGCTGCGAAAGCCGTGC ((.(.((....)).).)) | 51.9 | -21.5
25 | GCACCGCGAAAGCTCTGC (((..((....))..))) | 27.4 | -10.9
26 | GGTTTCGAAAGAACTACC ((((((....)))..))) | 29.4 | -10.1
27 | GCGACACGAAAGTGACGC (((.(((....))).))) | 68.5 | -38.7
28 | GGGATTGGAAACGATCCC (((((.(....).))))) | 51.9 | -43.8
29 | GATCACGAACGTGATC ((((((....)))))) | 67.3 | -42.4
30 | GGACTCCGAAAGGATCC (((.(((....)))))) | 46.9 | -24.5
31 | GATCCATAATTGGATC ((((((....)))))) | 50.7 | -39.7
32 | GCCATTCCGAAAGGAGGC (((..(((....)))))) | 44.2 | -18.4
33 | GCAAAAGGAAACTTTTGC (((((((....))))))) | 56.5 | -45
34 | GATCCCCAGGGGATC ((((((...)))))) | 61.9 | -33.1
35 | GGACACGAAAGTGTTTCC ((((((....)))..))) | 38 | -11.5
36 | GAACGGCGAAAGCCATTC (((.(((....))).))) | 44.2 | -16.8
37 | GTTACAGGAAACTGTGAC ((.((((....)))).)) | 44.6 | -30
38 | GTCCACCGAAAGGTAGAC (((.(((....))).))) | 47.4 | -26.4
39 | GTGGGCGAAAGCCCTCAC ((((((....)))..))) | 39.5 | -8.43
40 | GACGGCGAAAGCCTTGTC ((((((....)))..))) | 43.9 | -12.3
41 | GTGCGGTCGAAAGACCAC (((..(((....)))))) | 57.5 | -13.3
42 | GATCTTCCTGAAGATC ((((((....)))))) | 51.2 | -39.8
43 | GATCAAGATTTGATC ((((((...)))))) | 40.7 | -29.6
44 | GAACTAGGAAACTAGTTC (((((((....))))))) | 53.8 | -40.2
45 | GCTGGGGGAAACCTCAGC ((((.((....)).)))) | 54.6 | -44.8
46 | GTTGAGGGAAACTTCAGC (.(((.(....).))).) | 31.7 | -16.6

Row | Sequence | Tm [1] [°C] | folding enthalpy [2] [kcal/mol]
47 | GGCGCGGCGAAAGCCGCC (((..(((....)))))) | 48.6 | -5.51
48 | GCAGTCGAAAGACACTGC ((((((....)))..))) | 43.5 | -18
49 | GTGGTACGAAAGTACAC (((.(((....)))))) | 49.7 | -15
50 | GCAATGCGAAAGCATAGC ((.((((....)))).)) | 57.8 | -18.6
51 | GCCCAAACGAAAGTTGGC (((..(((....)))))) | 45 | -19.2
52 | GTTTACCCGAAAGGGAAC (((..(((....)))))) | 26.8 | -9.41
53 | GGTTCCGGAAACGGGATC (.(.(((....))).).) | 39.9 | -19.4
54 | GATCATATTCATGATC ((((((....)))))) | 47.8 | -37.3
55 | GCTAAGGGAAACTTTAGC (((((.(....).))))) | 37.9 | -21.1
56 | GATCAATCGCTTGATC ((((((....)))))) | 45.5 | -44.9
57 | GATCTTTCCCAAGATC ((((((....)))))) | 42.6 | -33.4
58 | GGCATGGGAAACCACGCC (((.(((....))).))) | 49.4 | -35.2
59 | GATCGGGTACCGATC ((((((...)))))) | 67.5 | -44.7
60 | GGATTGCGAAAGCAGTCC (((.(((....))).))) | 60.2 | -38.5
61 | GGCGCAGGAAACTACGCC ((((.((....)).)))) | 53.5 | -39
62 | GTCCGCGAAAGCGCAGAC ((((((....)))..))) | 40.8 | -14.6
63 | GGGTACGAAAGTAGTCCC ((((((....)))..))) | 36.4 | -20.8
64 | GGGAACGGAAACGCTCCC ((((.((....)).)))) | 52.1 | -36.6
65 | GCTTTTACGAAAGTAAGC (((..(((....)))))) | 33.2 | -14.7
66 | GATCTTCAGCAAGATC ((((((....)))))) | 38.9 | -24.6
67 | GCCTTAGCGAAAGCTGGC (((..(((....)))))) | 51.5 | -21
68 | GGCATCGAAAGATCTGCC ((((((....)))..))) | 39.6 | -24.9
69 | GATCCCAACGGGGATC ((((((....)))))) | 59.4 | -30.9

Row | Sequence | Tm [1] [°C] | folding enthalpy [2] [kcal/mol]
70 | GAAAAGGGAAACCTTTTC (((((((....))))))) | 50.6 | -38.8
71 | GATTGGGGAAACCTAATC ((((.((....)).)))) | 37.5 | -29.3
72 | GCTACGCGAAAGCCCAGC (((..((....))..))) | 33.3 | -6.89
73 | GATAACGAAAGTTAGATC ((((((....)))..))) | 35.3 | -16.8
74 | GCGTCGGAACGC ((((....)))) | 52 | -16.8
75 | GCTAAGCGAAAGCGTGGC ((.(.((....)).).)) | 57.1 | -16.1
76 | GATCGGATGCCGATC ((((((...)))))) | 63 | -19
77 | GTCTTCGAAAGAAAGAC ((((((....))).))) | 42.6 | -21.8
78 | GATCGCAATGGCGATC ((((((....)))))) | 67.4 | -35.6
79 | GACCGCGGAAACGCGATC ((.((((....)))).)) | 50.7 | -14.8
80 | GATCGTCGACACGATC ((((((....)))))) | 52.2 | -43.9
81 | GCGATGAGTCGC ((((....)))) | 54.8 | -30.5
82 | GCCACCGCGAAAGCGGGC (((..(((....)))))) | 47.5 | -7.35
83 | GCAGTCCGAAAGGAGTGC (((.(((....))).))) | 65.8 | -47.7
84 | GCATGGCGAAAGCGGTGC (((..((....))..))) | 56.1 | -23.8
85 | GCAACCGAAAGGTACTGC ((((((....)))..))) | 33.5 | -13.9
86 | GGACCCGAAAGGGGTTCC ((((((....)))..))) | 48.3 | -15
87 | GGAGTGGGAAACTGCTCC ((((..(....)..)))) | 44.5 | -31.5
88 | GTAGGTCGAAAGACGTAC (((.(((....))).))) | 51.7 | -36.2
89 | GGAGCTCGAAAGAGTCC (((.(((....)))))) | 48.2 | -17.8
90 | GAGGCCGAAAGGCCCCTC ((((((....)))..))) | 49.7 | -9.61
91 | GTTCGCCGAAAGGCCAAC (((.(((....))).))) | 39.4 | -15.3
92 | GAGACCGAAAGGTAACTC ((((((....)))..))) | 39.7 | -12.3
